Published values gathered from unrelated publications.
Protocols differ between the studies behind these lines.
Organism: Plasmodium falciparum
Read-out: parasite growth
Technique: SYBR Green

SMILES	strain	tested at	time	setting	quantity	value
O[C@H](CN1CCN(C(c2ccccc2)c2ccccc2)CC1)c1cc(Cl)cc2c1-c1ccc(Cl)cc1C2	W2		48 h	drug-resistant strain, blood stage	IC50	70.2 nM
CC(O)(CS(=O)(=O)c1ccc(F)cc1)C(=O)Nc1ccc(C#N)c(C(F)(F)F)c1 (centres unmarked)	DD2		48 h	drug-resistant strain, blood stage	IC50	> 10000 nM
COCC(=O)N1CCC[C@H](C(=O)NCc2nc(-c3ccc(C#N)cc3)cs2)C1	DD2			blood stage	EC50	18 nM
Cn1cc2c3c1C(=O)C(N)=CC3=NCC2	DD2			blood stage	IC50	3550 nM
CC(C)C[C@@H](C=O)NC(=O)[C@H](CC(C)C)NC(=O)[C@H](CC(C)C)NC(=O)OCc1ccccc1	DD2			blood stage	EC50	69 nM
CCCCCCCNCC(O)c1cc(Cl)cc2c1-c1ccc(Cl)cc1C2 (racemic)	W2		48 h	drug-resistant strain, blood stage	IC50	18.6 nM
O=C1C=C2NCCc3c[nH]c(c32)C1=O	3D7			blood stage	IC50	29600 nM
CC(C)C[C@H](NC(=O)[C@H](Cc1ccccc1)NC(=O)c1cnccn1)B(O)O	DD2			blood stage	EC50	41 nM
CCCCCCNC[C@@H](O)c1cc(Cl)cc2c1-c1ccc(Cl)cc1C2	W2		48 h	drug-resistant strain, blood stage	IC50	6.5 nM
Cc1cc(Nc2ccc(S(F)(F)(F)(F)F)cc2)n2nc(C(C)(F)F)nc2n1	DD2			blood stage	EC50	8.5 nM
C[N+]1=C2C=C(NCCc3ccc(O)cc3)C(=O)c3[nH]cc(c32)CC1	DD2			blood stage	IC50	28.3 nM
CCCCCNC[C@H](O)c1cc(Cl)cc2c1-c1ccc(Cl)cc1C2	W2		48 h	drug-resistant strain, blood stage	IC50	3.7 nM
CCCN(CCc1cccs1)[C@H]1CCc2c(O)cccc2C1	DD2		48 h	drug-resistant strain, blood stage	IC50	9270 nM
COCC(=O)N1CCC[C@H](C(=O)NCc2nc(-c3ccccc3)cs2)C1	DD2			blood stage	EC50	69 nM
Cn1cc2c3c1C(=O)C(NCCc1ccc(O)cc1)=CC3=NCC2	3D7			blood stage	IC50	3310 nM
O[C@H](CN[C@@H](COCC1CC1)Cc1ccccc1)c1cc(Cl)cc2c1-c1ccc(Cl)cc1C2	W2		48 h	drug-resistant strain, blood stage	IC50	5.4 nM
C[N+]1=C2C=C(N/C=C/c3ccc(O)cc3)C(=O)c3[nH]cc(c32)CC1	DD2			blood stage	IC50	498 nM
O[C@H](CNCCN1CCN(C(c2ccccc2)c2ccccc2)CC1)c1cc(Cl)cc2c1-c1ccc(Cl)cc1C2	W2		48 h	drug-resistant strain, blood stage	IC50	13 nM
COc1ccccc1C(=O)/C=C/c1cn(Cc2cn(-c3ccnc4cc(Cl)ccc34)nn2)c2ccccc12	3D7	10 µM		blood stage	inhibition	> 50%
C[N+]1=C2C=C(N)C(=O)c3[nH]cc(c32)CC1	3D7			blood stage	IC50	196 nM
O[C@@H](CNCCCC(F)(F)F)c1cc(Cl)cc2c1-c1ccc(Cl)cc1C2	W2		48 h	drug-resistant strain, blood stage	IC50	3.8 nM
Cn1cc2c3c1C(=O)C(N)=CC3=[N+](C)CC2	3D7			blood stage	IC50	1140 nM
O=Cc1cn(Cc2cn(-c3ccnc4cc(Cl)ccc34)nn2)c2ccccc12	3D7	10 µM		blood stage	inhibition	24.5%
